Data from ChEMBL document CHEMBL1139837, “Synthesis and transfection efficiencies of new lipophilic polyamines” (J Med Chem, 2007).
Calls of active or inactive are those of the source.

Legend:
CHO-K1 [1] = test: Increase in uptake of DNA in CHOK1 cells after 4 hrs; type: functional, cell-based; details: Cricetulus griseus
How it was run: (§1)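 Confluent CHO-K1 cells, rinsed, were incubated 4 h at 37 °C in serum-free F12K with 1 µg/mL Alexa Fluor-488-labeled DNA complexed with cationic lipid at 0.5, 2.5 or 5 µg/mL. Cells were washed with PBS, trypsinized, washed with ice-cold PBS/1% BSA to remove surface signal, then assayed by flow cytometry for internalized fluorescence. Gated percent positive cells were set against DNA-only cells; mean ± SD.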

CHO [2] = test: Survival of CHO cells after 48 hrs upto 6.4 uM; type: functional, Cricetulus griseus
How it was run: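 CHO cells grown at 37 °C, 5% CO2, in RPMI with 10% fetal calf serum, 2 mM glutamine, penicillin/streptomycin and 2 mM aminoguanidine. Viability was checked by trypan blue before each run. Cells were plated at 2e3 cells/mL in 96-well plates and dosed after overnight incubation. DMSO was kept below 40 µM. Growth after 48 h was read as MTT formazan absorbance at 540 nm.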

CHO-K1 [3] = test: Transfection efficiency in eGFP encoding DNA transfected CHOK1 cells after 24 hrs at 5 ug/mL; type: functional, Cricetulus griseus
How it was run: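 Subconfluent (~50%) CHO-K1 cells were exposed 4 h at 37 °C in F12K to 1 µg/mL eGFP plasmid complexed with lipid (0.5, 2.5 or 5 µg/mL). Medium was then replaced with growth medium for 24 h. Trypsinized cells were scored by FACS. The gate was set above the no-plasmid/no-lipid threshold (5.5), giving % GFP-positive cells; mean ± SD.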

CHO-K1 [4] = test: Increase in uptake of DNA in CHOK1 cells after 4 hrs at 5 ug/mL; type: functional, cell-based; details: Cricetulus griseus; how it was run: as §1
[5] = Inhibition of [14C]spermine uptake into polyamine transporter in CHOK1 cells; type: cell-based; details: Cricetulus griseus, CHO-K1
How it was run: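 Subconfluent CHO-K1 cells were rinsed three times in F12K and dosed with varying compound concentrations. They were incubated 20 min with 1 µM [14C]spermine (31 Ci/mol) in serum-free medium, rinsed (including 1 mM spermine washes), and lysed in 0.5 M NaOH for 1 h at 37 °C. Lysates were neutralized and scintillation-counted to give an IC50.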

CHO [6] = test: Cytotoxicity against CHO cells after 24 hrs at 0.5 uM; type: cell-based, Cricetulus griseus; details: chinese hamster

Compound | Activity (CHO-K1 [1]) | Survival (CHO [2]) | Activity (CHO-K1 [3]) | Activity (CHO-K1 [4]) | IC50 [5] | Activity (CHO [6])
CCCCCCCC/C=C/CCCCCCCCOc1ccc(CNCCOCCOCCN)cc1OCCCCCCCC/C=C/CCCCCCCC | Dose-dependent effect | >=90% | 25% |  |  | 
CCCCCCCC/C=C/CCCCCCCCOc1ccc(C(=O)NCCCCNCCCCN)cc1OCCCCCCCC/C=C/CCCCCCCC | Dose-dependent effect | >=90% | 40% |  |  | 
CCCCCCCC/C=C/CCCCCCCCOc1ccc(CNCCCCNCCCCNCCCCN)cc1OCCCCCCCC/C=C/CCCCCCCC | Dose-dependent effect | >=90% | 67% | Active | 10 µM | 
CCCCCCCC/C=C/CCCCCCCCOc1ccc(C(=O)NCCCCNCCCCNCCCCN)cc1OCCCCCCCC/C=C/CCCCCCCC | Dose-dependent effect |  |  |  |  | 95%
CCCCCCCC/C=C/CCCCCCCCOc1ccc(CNCCCCNCCCCN)cc1OCCCCCCCC/C=C/CCCCCCCC | Dose-dependent effect | >=90% | 49% | Active |  | 
CCCCCCCC/C=C/CCCCCCCCOc1ccc(CNCCCCN)cc1OCCCCCCCC/C=C/CCCCCCCC | Dose-dependent effect | >=90% | 38% | Active |  | 
CCCCCCCC/C=C/CCCCCCCCOc1ccc(CNCCCCCCCCN)cc1OCCCCCCCC/C=C/CCCCCCCC | Dose-dependent effect | >=90% | 23% |  |  | 
